Key:
[1] = Ratio of inhibitory activities against endothelin converting enzyme-1(ECE-1) and neutral endopeptidase (NEP).
[2] = target: T1, Endothelin-converting enzyme 1 (Homo sapiens, UniProt P42892); assay: Inhibitory activity was assessed on CHO cells expressing recombinant human Endothelin-converting enzyme 1 (ECE-1).; type: cell-based
T1 sequence (P42892 whole entry): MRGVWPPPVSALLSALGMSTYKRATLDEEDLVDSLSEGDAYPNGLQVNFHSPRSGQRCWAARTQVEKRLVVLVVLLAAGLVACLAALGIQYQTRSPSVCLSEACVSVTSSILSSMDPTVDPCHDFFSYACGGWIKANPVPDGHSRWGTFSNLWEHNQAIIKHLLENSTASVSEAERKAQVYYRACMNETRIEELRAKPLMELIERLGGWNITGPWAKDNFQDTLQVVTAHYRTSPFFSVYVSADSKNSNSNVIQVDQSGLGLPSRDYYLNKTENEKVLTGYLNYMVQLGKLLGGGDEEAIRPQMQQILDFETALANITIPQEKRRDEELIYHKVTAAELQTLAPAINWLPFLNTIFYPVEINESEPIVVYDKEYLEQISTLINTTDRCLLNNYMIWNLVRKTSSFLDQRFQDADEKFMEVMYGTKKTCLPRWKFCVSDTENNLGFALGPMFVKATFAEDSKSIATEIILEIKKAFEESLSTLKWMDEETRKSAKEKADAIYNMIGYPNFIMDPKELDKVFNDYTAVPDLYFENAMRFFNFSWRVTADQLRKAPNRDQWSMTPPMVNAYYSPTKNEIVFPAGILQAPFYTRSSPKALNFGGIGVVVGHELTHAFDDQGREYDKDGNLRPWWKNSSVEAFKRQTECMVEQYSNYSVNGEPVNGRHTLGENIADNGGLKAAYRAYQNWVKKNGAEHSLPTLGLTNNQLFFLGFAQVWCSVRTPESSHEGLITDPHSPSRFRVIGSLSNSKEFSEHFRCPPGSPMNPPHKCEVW
Outline: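 Membrane preparation (10 µg protein) from CHO cells expressing human ECE-1 was preincubated with compound for 20 min at room temperature in 50 mM Tes pH 7.0 with 0.005% Triton X-100. Human big ET-1 was added to a final 0.2 µM for 2 h at 37 °C. ET-1 formed was measured by [¹²⁵I]ET-1 radioimmunoassay.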

[3] = target: Neprilysin (Homo sapiens, UniProt P08473); assay: Inhibitory activity against neutral endopeptidase (NEP).
[4] = target: T2, Endothelin-converting enzyme 1 (Homo sapiens) (UniProt P42892); assay: Inhibitory activity (1 uM) was assessed on CHO cells expressing in recombinant human Endothelin-converting enzyme 1 (ECE-1); type: cell-based
T2 sequence (whole entry): T1 sequence (P42892 whole entry)

[5] = target: T3, Neprilysin (Rattus norvegicus) (UniProt P07861); assay: Inhibitory activity (10 uM) against rat neutral endopeptidase (NEP)
T3 sequence (whole entry): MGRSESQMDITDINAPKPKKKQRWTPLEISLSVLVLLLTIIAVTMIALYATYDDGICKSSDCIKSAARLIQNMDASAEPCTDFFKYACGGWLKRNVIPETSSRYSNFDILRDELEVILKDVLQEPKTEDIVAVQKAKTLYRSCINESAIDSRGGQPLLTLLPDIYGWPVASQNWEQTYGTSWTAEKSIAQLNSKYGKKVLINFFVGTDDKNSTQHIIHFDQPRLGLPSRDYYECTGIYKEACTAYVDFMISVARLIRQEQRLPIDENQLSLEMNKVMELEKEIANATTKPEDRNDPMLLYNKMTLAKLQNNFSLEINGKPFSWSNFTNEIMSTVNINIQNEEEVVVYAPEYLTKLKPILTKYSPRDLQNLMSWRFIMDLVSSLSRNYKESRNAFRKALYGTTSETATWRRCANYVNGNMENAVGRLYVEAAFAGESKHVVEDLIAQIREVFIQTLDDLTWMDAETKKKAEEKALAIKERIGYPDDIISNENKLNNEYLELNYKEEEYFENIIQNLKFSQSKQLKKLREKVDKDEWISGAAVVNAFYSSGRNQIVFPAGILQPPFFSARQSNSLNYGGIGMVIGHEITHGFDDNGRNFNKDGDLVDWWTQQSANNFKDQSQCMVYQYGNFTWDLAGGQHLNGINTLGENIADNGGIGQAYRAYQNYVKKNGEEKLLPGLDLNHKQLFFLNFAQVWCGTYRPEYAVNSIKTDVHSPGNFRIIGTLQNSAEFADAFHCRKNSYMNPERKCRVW

[6] = target: T2, Endothelin-converting enzyme 1 (Homo sapiens); assay: Inhibitory activity (1 uM) was assessed on CHO cells expressing in recombinant human Endothelin-converting enzyme 1 (ECE-1)

Neprilysin, sequence (P08473 whole entry): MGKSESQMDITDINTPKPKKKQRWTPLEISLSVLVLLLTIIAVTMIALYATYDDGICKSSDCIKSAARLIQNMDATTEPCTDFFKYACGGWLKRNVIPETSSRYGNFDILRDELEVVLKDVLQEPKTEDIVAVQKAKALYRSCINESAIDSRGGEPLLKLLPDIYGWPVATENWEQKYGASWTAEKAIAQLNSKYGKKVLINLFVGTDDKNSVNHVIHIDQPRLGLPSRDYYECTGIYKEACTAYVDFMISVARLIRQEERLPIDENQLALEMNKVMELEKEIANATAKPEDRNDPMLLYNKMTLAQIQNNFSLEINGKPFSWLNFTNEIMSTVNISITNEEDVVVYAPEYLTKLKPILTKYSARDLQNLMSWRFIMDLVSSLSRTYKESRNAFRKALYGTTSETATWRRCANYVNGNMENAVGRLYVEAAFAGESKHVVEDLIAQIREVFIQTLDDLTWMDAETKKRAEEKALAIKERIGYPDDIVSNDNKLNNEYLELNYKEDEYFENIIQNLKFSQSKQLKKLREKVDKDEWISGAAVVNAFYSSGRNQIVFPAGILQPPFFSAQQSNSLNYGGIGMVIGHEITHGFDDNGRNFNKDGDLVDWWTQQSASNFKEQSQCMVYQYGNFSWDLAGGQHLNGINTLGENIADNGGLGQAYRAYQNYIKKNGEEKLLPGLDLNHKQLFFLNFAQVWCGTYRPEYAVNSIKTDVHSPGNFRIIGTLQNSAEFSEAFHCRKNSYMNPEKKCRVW

Structure (SMILES) | Selectivity [1] | IC50 [2] [µM] | IC50 [3] [µM] | inhibition [4] [%] | inhibition [5] [%] | inhibition [6] [%]
CC(C)C[C@H](NC(=O)[C@H](CC#Cc1ccccc1)NCP(=O)(O)O)C(=O)O | 1.9 | 0.51 | 0.948 | – | – | –
O=P(O)(O)CN[C@@H](CC#Cc1ccccc1)c1nn[nH]n1 | 0.3 | 0.59 | 0.17 | – | – | –
O=C(O)CN1C(=O)[C@@H](NC(=O)[C@H](CC#Cc2ccc(F)cc2F)NCP(=O)(O)O)CCc2ccccc21 | 9 | 0.082 | 0.73 | – | – | –
CC(C)C[C@H](NC(=O)[C@H](CC#Cc1ccc(F)cc1F)NCP(=O)(O)O)C(=O)N[C@@H](C)C(=O)O | 725 | 0.008 | 5.8 | – | – | –
O=C(NCCc1ccccc1)[C@H](CC#Cc1ccccc1F)NCP(=O)(O)O | 83 | 0.23 | 19 | – | – | –
CC(C)C[C@H](NC(=O)[C@H](CC#Cc1ccccc1F)NCP(=O)(O)O)C(=O)O | – | 0.12 | – | – | – | –
O=C(NCCc1ccccc1)[C@H](CC#Cc1ccc(F)cc1F)NCP(=O)(O)O | – | 0.11 | – | – | – | –
CC(C)CCNC(=O)[C@H](CC#Cc1ccc(F)cc1F)NCP(=O)(O)O | 164 | 0.14 | 23 | – | – | –
O=P(O)(O)CN[C@@H](CC#Cc1ccccc1F)c1nnn[nH]1 | 0.1 | 0.15 | 0.014 | – | – | –
CC(C)C[C@H](NC(=O)[C@H](CC#Cc1ccc(F)cc1F)NCP(=O)(O)O)C(=O)O | 131 | 0.051 | 6.7 | – | – | –
O=C(NCCc1c[nH]c2ccccc12)[C@H](CC#Cc1ccc(F)cc1F)NCP(=O)(O)O | 87 | 0.111 | 9.7 | – | – | –
O=C(O)[C@H](CC#Cc1ccc(F)cc1F)NCP(=O)(O)O | 153 | 0.17 | 26 | – | – | –
CC(C)[C@H](NC(=O)[C@H](CC#Cc1ccccc1F)NCP(=O)(O)O)C(=O)O | 57 | 0.11 | 6.3 | – | – | –
O=P(O)(O)C(CCc1cccc2ccccc12)N[C@@H](Cc1ccc(-c2ccccc2)cc1)c1nnn[nH]1 (some centres not stated) | 0.29 | 0.017 | 0.005 | – | – | –
O=C(O)[C@H](CC1CCCCC1)NC(=O)[C@H](CC#Cc1ccc(F)cc1F)NCP(=O)(O)O | 148 | 0.014 | 2.07 | – | – | –
O=C(NCCc1ccc(Br)cc1)[C@H](CC#Cc1ccc(F)cc1F)NCP(=O)(O)O | 20 | 0.043 | 0.86 | – | – | –
O=C(NCCc1ccc(-c2ccccc2)cc1)[C@H](CC#Cc1ccc(F)cc1F)NCP(=O)(O)O | 89 | 0.028 | 2.5 | – | – | –
O=C(NCc1ccccc1)[C@H](CC#Cc1ccccc1F)NCP(=O)(O)O | 220 | 0.25 | 55 | – | – | –

Now from value to compound:

Selectivity [1] | IC50 [2] [µM] | IC50 [3] [µM] | inhibition [4] [%] | inhibition [5] [%] | inhibition [6] [%] | Structure (SMILES)
132 | 0.053 | 7 | – | – | – | O=C(NCCc1ccc2ccccc2c1)[C@H](CC#Cc1ccc(F)cc1F)NCP(=O)(O)O
– | – | – | 0 | – | – | O=C(NCCCCc1ccccc1)[C@H](CC#Cc1ccccc1F)NCP(=O)(O)O
– | – | – | 3 | – | – | CN(CCc1ccccc1)C(=O)[C@H](CC#Cc1ccccc1F)NCP(=O)(O)O
– | 0.15 | – | – | – | – | O=C(NCCCc1ccccc1)[C@H](CC#Cc1ccc(F)cc1F)NCP(=O)(O)O
46 | 0.24 | 11 | – | – | – | O=C(O)[C@H](CC#Cc1ccccc1F)NCP(=O)(O)O
132 | 0.076 | 10 | – | – | – | O=C(NCCc1c[nH]c2ccccc12)[C@H](CC#Cc1ccccc1F)NCP(=O)(O)O
– | 0.16 | – | – | 21 | – | COc1ccc(CCNC(=O)[C@H](CC#Cc2ccc(F)cc2F)NCP(=O)(O)O)cc1OC
– | 4.3 | – | – | 38 | – | CC(C)C[C@H](NC(=O)[C@H](CC#Cc1ccccc1Cl)NCP(=O)(O)O)C(=O)O
82 | 0.13 | 10.7 | – | – | – | O=C(NCCc1cccc2ccccc12)[C@H](CC#Cc1ccccc1F)NCP(=O)(O)O
– | 0.4 | – | – | – | – | CC(C)C[C@H](NC(=O)[C@H](CC#Cc1cccc(F)c1)NCP(=O)(O)O)C(=O)O
52 | 0.025 | 1.3 | – | – | – | O=C(O)[C@H](Cc1ccc2ccccc2c1)NC(=O)[C@H](CC#Cc1ccccc1F)NCP(=O)(O)O
21 | 0.056 | 1.2 | – | – | – | O=C(O)[C@H](Cc1ccccc1)NC(=O)[C@H](CC#Cc1ccccc1F)NCP(=O)(O)O
32 | 0.31 | 10 | – | – | – | O=C(NCCc1ccccn1)[C@H](CC#Cc1ccc(F)cc1F)NCP(=O)(O)O
– | – | – | 0 | – | – | COc1ccccc1C#CC[C@H](NCP(=O)(O)O)c1nn[nH]n1
18 | 0.23 | 4.06 | – | – | – | CSCC[C@H](NC(=O)[C@H](CC#Cc1ccccc1F)NCP(=O)(O)O)C(=O)O
19 | 0.013 | 0.25 | – | – | – | O=C(O)[C@H](Cc1ccc(-c2ccccc2)cc1)NC(=O)[C@H](CC#Cc1ccccc1F)NCP(=O)(O)O
182 | 0.034 | 6.2 | – | – | – | O=C(NCCc1cccc2ccccc12)[C@H](CC#Cc1ccc(F)cc1F)NCP(=O)(O)O
225 | 0.028 | 6.3 | – | – | – | O=C(O)[C@H](CC#Cc1ccccc1F)NC(=O)[C@H](CC#Cc1ccccc1F)NCP(=O)(O)O
197 | 0.033 | 6.5 | – | – | – | O=C(NCCc1ccc(-c2ccccc2)cc1)[C@H](CC#Cc1ccccc1F)NCP(=O)(O)O
– | – | – | – | 12 | 0 | COc1ccccc1C#CC[C@H](NCP(=O)(O)O)C(=O)N[C@@H](CC(C)C)C(=O)O
– | – | – | 8 | – | – | O=C(NCCc1ccc(-c2ccccc2)cc1)[C@H](CCCc1ccccc1F)NCP(=O)(O)O
– | – | – | 45 | – | – | Cc1ccc(C#CC[C@H](NCP(=O)(O)O)c2nn[nH]n2)cc1
364 | 0.11 | 40 | – | – | – | O=C(NCCc1ccc(Br)cc1)[C@H](CC#Cc1ccccc1F)NCP(=O)(O)O

Source: ChEMBL document CHEMBL1131381, “Design and synthesis of potent, selective inhibitors of endothelin-converting enzyme” (J Med Chem, 1998)
